Compounds with a hit are over-represented: about 2.5% of the library has one in this group of screens.
SIRT5 inh: blocks human SIRT5 desuccinylation of peptide. Purified SirT5, succinyl-peptide AMC, trypsin-coupled fluorescence. Q9NXA8. inhibition, % at 15 µM. actives 1.1% (n = 330,000). AID 652115; in the data active = inhibition above about 15%; inconclusive = no clear call, values can overlap the other calls
Target sequence (Q9NXA8 whole entry, looked up): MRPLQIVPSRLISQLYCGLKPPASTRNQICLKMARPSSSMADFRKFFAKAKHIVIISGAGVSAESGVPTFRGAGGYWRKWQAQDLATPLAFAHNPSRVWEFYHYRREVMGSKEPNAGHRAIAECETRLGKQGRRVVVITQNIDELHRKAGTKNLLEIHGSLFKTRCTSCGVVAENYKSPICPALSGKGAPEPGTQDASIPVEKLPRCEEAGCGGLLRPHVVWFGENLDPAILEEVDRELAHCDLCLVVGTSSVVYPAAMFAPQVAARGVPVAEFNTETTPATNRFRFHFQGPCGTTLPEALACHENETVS
E-sel inducer: induces E-selectin expression in human endothelial cells | HUVEC E-selectin immunofluorescence imaging; normalized: neutral wells 0, TNF-alpha wells 100 | activation, % at 7.58 µM | P16581 | actives 0.37% (n = 260,000);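 active = mean E-selectin-positive cell signal at least 10% of the positive control, reached in at least 60% of replicates, without over 20% cell loss; inconclusive = no rule given, readout overlaps actives, possibly toxicity-flagged; inactive = the rest, including those meeting only one limit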
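assay system = HUVEC, human umbilical vein endothelial cells | input = 3,000 HUVEC seeded per well | medium = EGM-2 growth medium on 0.1% gelatin-coated wells | dosing = one compound dose added by pin transfer | signal = immunofluorescence imaging | read-out basis = % PE-positive cells | control set = TNF-alpha, DMSO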
ERAP1 HTS inh: inhibitors of human ERAP1 aminopeptidase. actives 0.15% (n = 340,000). inhibition, % at 10.7 µM. recombinant ERAP1, Leu-AMC fluorescence, 60 min. Q9NZ08;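 active = mean replicate inhibition of at least 30%, or all replicates individually reaching that 30% level; inactive = mean below 30% and not every replicate reaching it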;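 also: 0% = neutral control wells and 100% = L-leucinethiol positive control wells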
DENV2 CPE rescue: DENV2-induced cell death inhibition. actives 1.7% (n = 350,000). DENV2-infected cells, cytopathic effect rescue, plate reader. CPE inhibition, % at 9.99 µM. AID 651640; in the data active = CPE inhibition above about 20%, passing the limit was not always enough; inconclusive = no clear call, values can overlap the other calls; tested in BHK-21 cells;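 also: 0% = median of neutral control wells and 100% = median of positive control wells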
PglD DTNB: blocks C. jejuni PglD acetyltransferase activity. purified PglD enzyme, DTNB colorimetric CoA detection. inhibition, % at 12.5 µM. actives 0.098% (n = 360,000); in the data active = inhibition above about 16%, passing the limit was not always enough; inconclusive = no clear call, values can overlap the other calls
Starred values were filed as active, the others as inactive; ? = inconclusive; nt = no result given; ! = repeats disagree.

SMILES | SIRT5 inh | E-sel inducer | ERAP1 HTS inh | DENV2 CPE rescue | PglD DTNB
CCN(CC)S(=O)(=O)c1ccc(NC(=O)[C@@H](NC(=O)c2cc(OC)cc(OC)c2)C(C)C)cc1 | -7 | 1 | -4 | -3 | nt
CCCCN(C(=O)CSCC(=O)Nc1ccc(OC)cc1)c1c(N)n(CC(C)C)c(=O)[nH]c1=O | 3 | -1 | 1 | 10 | 2
CCNC(=O)C[C@@H]1CC[C@@H]2[C@H](COC[C@@H](O)CN2C(=O)c2cccnc2)O1 | 4 | 0 | 1 | -18 | 0
C[C@H]1CN([C@@H](C)CO)C(=O)Cc2cc(NC(=O)Cc3ccccc3)ccc2O[C@H]1CN(C)Cc1ccccc1 | 1 | 0 | -1 | ? | 2
Oc1ccc(-c2nccc(-c3ccc(Cl)cc3Cl)n2)cc1 | 18* | nt | -1 | 2 | nt
O=C(NC1CCCC1)N1CCCCN2[C@H](CO)[C@@H](c3ccc(-c4cncnc4)cc3)[C@@H]2C1 | -3 | 0 | 0 | 34* | 2
CC(C)Oc1ccc(CCc2nnc(SC(C)C(=O)O)n2-c2ccccc2)cc1 (stereo unspecified) | 2 | nt | -2 | 6 | nt
C[C@H](O)C#Cc1ccc2c(c1)O[C@H](CN(C)Cc1ccc(-c3ccccc3)cc1)[C@H](C)CN([C@@H](C)CO)S2(=O)=O | 27* | 0 | 0 | 4 | -5
CCN(CC(=O)Nc1c(F)cccc1F)C(=O)/C=C/c1ccc2c(c1)OCO2 | 0 | nt | -5 | 84* | 4
O=S(=O)(c1cccc(F)c1)N1CC[C@@H]2[C@H]1c1cc(-c3cccc(F)c3)ccc1N[C@@H]2CO | nt | -1 | nt | 52* | 2
COCCNC(=O)C1(C)CCCN(C(=O)c2ccc(F)cc2Cl)C1 (stereo unspecified) | nt | 0 | 0 | -6 | -2
CO[C@H]1CN(C)C(=O)c2cc(NS(C)(=O)=O)ccc2OC[C@H](C)N(C(=O)c2ccc3c(c2)OCO3)C[C@@H]1C | nt | 0 | 3 | 42* | -2
CN(C)CC(=O)N1CCCCN2[C@H](CO)[C@H](c3ccc(-c4cccnc4)cc3)[C@@H]2C1 | -1 | 0 | 1 | 22* | -2
Cc1ccsc1C(=O)NNC(=O)CCN1CCN(c2ccccc2)CC1 | 19* | nt | 1 | -6 | nt
CCc1ccc(NC(=O)CSCc2nc(N)nc(Nc3ccccc3CC)n2)cc1 | nt | 2 | nt | nt | -1
CC(=O)Nc1ccc(NC(=O)C(C)OC(=O)C2CCN(S(=O)(=O)c3ccccc3C(F)(F)F)CC2)cc1 (stereo unspecified) | 4 | 3 | -4 | -8 | -2
CCOc1ccc(CCN2C(=S)N([C@@H](CC(C)C)CN3CCCC3CN3C(=S)NC[C@@H]3Cc3ccc(O)cc3)C[C@@H]2Cc2ccc(O)cc2)cc1 (stereo partly specified) | nt | 0 | 1 | 31* | 0
COc1ccc(C(=O)N2CCN(C(=O)c3ccco3)CC2)cc1 | nt | nt | nt | nt | 5
COc1ccc(CN2CCC[C@]3(N[C@H](c4ccc(OC)cc4)[C@@H]4C(=O)N(Cc5ccccc5)C(=O)[C@@H]43)C2=O)cc1 | -1 | 0 | -4 | 17 | 1
CCOC(=O)[C@H]1[C@H]2COc3cc(OC)ccc3[C@@H]2N2C(=O)CN(Cc3ccco3)C(=O)[C@@]12C | 0 | 0 | -2 | 30* | -2
C[C@@H]1CN([C@@H](C)CO)C(=O)Cc2cc(NS(=O)(=O)c3ccc(F)cc3)ccc2O[C@@H]1CN(C)S(=O)(=O)c1ccc(Cl)cc1 | nt | 102* | nt | 1 | 1
NC(=O)/C(=C\c1ccco1)NC(=O)c1ccco1 | nt | 0 | 2 | ? | -3
Cc1ccc(CSCC(=O)Nc2ccccc2)cc1 | 8 | 0 | -1 | -3 | 3
CC1Cc2ccccc2N1S(=O)(=O)c1cnc(Cl)c(Br)c1 (stereo unspecified) | -1 | 2 | 2 | 65* | -2
COc1ccc(C(C)(O)c2nc(-c3ccc(OC)c(OC)c3)cs2)cc1 (stereo unspecified) | 1 | 0 | -3 | -10 | 12
SMILES | SIRT5 inh | E-sel inducer | ERAP1 HTS inh | DENV2 CPE rescue | PglD DTNB
OC[C@H]1[C@H](c2ccc(Br)cc2)[C@@H]2CN(Cc3ccccn3)CCCCN12 | 3 | 0 | 4 | 17 | 0
C[C@@H]1CCCCO[C@H](CN(C)C(=O)Cc2ccccc2)[C@@H](C)CN([C@@H](C)CO)C(=O)c2cc(NS(=O)(=O)c3cn(C)cn3)ccc2O1 | 1 | 0 | -1 | 31* | 3
C[C@@H]1CCCCO[C@@H](CN(C)S(=O)(=O)c2ccc(F)cc2)[C@@H](C)CN([C@H](C)CO)C(=O)c2cc(NC(=O)Nc3ccc(C(F)(F)F)cc3)ccc2O1 | 4 | nt | 4 | 88* | -4
O=C(C[C@@H]1CC[C@@H](NC(=O)Cc2ccccn2)[C@@H](CO)O1)NCCCN1CCOCC1 | 15* | 0 | -5 | -1 | 0
O=C(C[C@@H]1C[C@H]2c3cc(NC(=O)Nc4ccccc4F)ccc3O[C@H]2[C@H](CO)O1)NCC1CC1 | 22* | 0 | 4 | 27* | 0
O=C(O)C(c1ccccc1)N1C(=O)c2ccccc2C1=O (stereo unspecified) | -5 | nt | -8 | 0 | 3
C[C@@H]1CN([C@H](C)CO)S(=O)(=O)c2ccc(C#CC3CCCC3)cc2O[C@@H]1CN(C)C(=O)Cc1ccccc1 | 3 | 0 | -3 | 0 | 8
